This is a sample that favours compounds with a hit; in the whole collection about 1.4% have one here.
hiPSC survival = enhancers of single-cell hiPSC survival, primary screen, ATPlite luminescence; AID 602274, 2012; survival enhancement, % at 20 µM; 100% = ROCK inhibitor wells, 0% = DMSO; actives 0.044% (n = 360,000); in the data active = survival enhancement above about 18%;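 also: cells exposed to compounds for 16 hours before the ATP read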
NRP1-CendR mod = modulators of CendR peptide binding to NRP-1, primary screen, biochemical, fluorescence polarization, uHTS; FAM-RPARPAR peptide binding to NRP-1; actives 0.85% (n = 360,000); inhibition, % at 25 µM; AID 602438, 2012;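 active = inhibition or corrected inhibition above about 18%, plus a signal ratio from 0.5 to 1.5, limit read from the data, passing the limit was not always enough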
Target sequence (O14786 whole entry, looked up): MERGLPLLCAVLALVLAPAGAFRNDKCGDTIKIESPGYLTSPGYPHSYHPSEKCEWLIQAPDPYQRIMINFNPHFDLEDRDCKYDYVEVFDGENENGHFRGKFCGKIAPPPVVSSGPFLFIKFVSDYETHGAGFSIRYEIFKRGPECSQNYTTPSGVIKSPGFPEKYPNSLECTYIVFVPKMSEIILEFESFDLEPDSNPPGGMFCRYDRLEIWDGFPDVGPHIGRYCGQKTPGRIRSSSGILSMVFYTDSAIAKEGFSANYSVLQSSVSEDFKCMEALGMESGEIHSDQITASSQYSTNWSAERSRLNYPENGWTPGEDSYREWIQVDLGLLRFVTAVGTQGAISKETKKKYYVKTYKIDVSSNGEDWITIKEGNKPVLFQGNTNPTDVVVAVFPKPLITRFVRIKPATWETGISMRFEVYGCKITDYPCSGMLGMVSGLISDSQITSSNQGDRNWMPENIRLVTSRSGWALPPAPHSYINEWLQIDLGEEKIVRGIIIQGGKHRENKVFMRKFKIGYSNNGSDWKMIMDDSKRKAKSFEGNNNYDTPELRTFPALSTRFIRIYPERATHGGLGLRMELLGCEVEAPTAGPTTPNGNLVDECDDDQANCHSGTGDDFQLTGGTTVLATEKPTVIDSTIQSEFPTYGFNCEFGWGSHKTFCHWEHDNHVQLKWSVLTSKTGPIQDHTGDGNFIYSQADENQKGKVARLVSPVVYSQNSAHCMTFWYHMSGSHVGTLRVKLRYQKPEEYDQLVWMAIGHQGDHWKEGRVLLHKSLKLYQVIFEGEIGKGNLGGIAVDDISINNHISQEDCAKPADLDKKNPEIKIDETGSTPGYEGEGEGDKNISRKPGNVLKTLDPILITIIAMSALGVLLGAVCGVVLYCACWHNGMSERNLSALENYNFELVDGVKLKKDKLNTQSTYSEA
SKN-1 inh = suppressors of acrylamide-induced Pgst-4::GFP reporter in worms, primary screen, SKN-1 inhibitor project, whole organism, uHTS, GFP/RFP fluorescence ratio, strain VP596; C. elegans VP596 Pgst-4::GFP/RFP ratio, 24 h; inhibition, % at 21.8 µM; actives 0.49% (n = 360,000); AID 624304, 2012;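 active = interference check ratio from 0.5 to 1.5 plus GFP to RFP signal ratio inhibition reaching or exceeding a fixed threshold, cut at about 30% in these data, passing the limit was not always enough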
MT1-MMP act inh = blockers of MT1-MMP proenzyme processing, primary screen, HT1080 RFP-PRO-GFP cells, GFP/RFP fluorescence; Matrix metalloproteinase-14 (Homo sapiens), P50281; GFP/RFP ratio fluorescence, overnight; percent of plate control window, DMSO zero; GFP/RFP ratio change, % at 20 µM; actives 0.061% (n = 360,000); AID 651647, 2012;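 active = GFP/RFP ratio change of at least 30% with cell ATP level not reduced by more than half and red fluorescence within 50% of control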
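Assay system: HT1080 RFP-PRO-GFP cells | Dosing: 20 µM single dose, 1% DMSO | Incubation: Cells overnight before dosing, compound overnight, 37 °C, 5% CO2 | Evaluation: GFP/RFP fluorescence ratio | Control set: DMSO-only wells and HT1080 RFP-L50D-GFP cell wells as references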
Active calls of the source: *; / = no result given.

SMILES	hiPSC survival	NRP1-CendR mod	SKN-1 inh	MT1-MMP act inh
Cc1cc(NC(=O)c2ccc(Cl)cc2Cl)n(-c2ccccc2)n1	-3	18*	7	-2
O=C(O)c1cccc(S(=O)(=O)N2CCN(C(c3ccccc3)c3ccccc3)CC2)c1	2	36*	-5	-3
O=c1c(=NNc2ccccc2Cl)c(=O)c2ccccc12	-5	11	10	4
Cc1[nH]c2ccccc2c1C(=O)/C=C/c1ccccc1	-1	-14	53*	-11
O=C(OCc1ccccc1)N1C[C@H](O)[C@H](O)C[C@@H]1c1c(Cl)cccc1Br	2	20*	4	0
Cc1ccc(NC(=O)CN2C(=O)NC(C)(c3ccc4c(c3)OCO4)C2=O)cc1 (stereo not drawn)	0	-8	5	2
CCOc1ccc(C(=O)NCC(=O)NCCSc2ccc(Br)cc2)cc1OCC	0	23*	3	2
CC(C)n1cnc2c(NCc3ccc(S(N)(=O)=O)cc3)nc(NCc3ccc(S(N)(=O)=O)cc3)nc21	-2	32*	6	-1
CCCCNC(=S)N(C)/N=C/c1ccc2c(c1)OCO2	0	-6	9	-1
O=C(C1CCCCC1)N1CCC2CC1c1cc(-c3ccc4c(c3)OCO4)ccc12 (stereo not drawn)	1	-1	15	1
O=C(NCCO)c1ccc2c(c1)S(=O)(=O)c1ccccc1C2=O	-1	22*	12	2
Cn1c(SCC(=O)NNC(=O)Cc2ccccc2)nnc1-c1ccc(Cl)cc1	0	2	-10	-2
CCOC(=O)C1CCN(C(=O)CSc2nc(N)cc(=O)[nH]2)CC1	0	-5	-13	4
O=C(CSc1n[nH]c(=O)[nH]c1=O)Nc1ccc(Br)cc1Br	3	31*	1	0
COc1ccc(C(=O)C2CCCN(C(=O)c3cccc(N(C)C)c3)C2)cc1OC (stereo not drawn)	0	25*	19	1
Cc1csc(NC(=O)c2ccc3ccccc3n2)n1	0	-1	11	1
CCOc1ccc(CCNC(=O)Cc2ccc(S(=O)(=O)N3CCOCC3)s2)cc1OCC	1	-12	9	3
CC(C)C(N)c1csc(NC(=O)Nc2cccc(C(F)(F)F)c2)n1 (stereo not drawn)	-3	24*	3	-9
CSc1ccc(-c2cc(=O)c3ccccc3o2)cc1	-1	-9	47*	/
Cc1nn(-c2ccccc2)c(N2CCCC2)c1/C=N/NC(=S)Nc1ccccc1F	0	9	-3	-2
O=C(C1CC1)N1N=C(c2ccc(Cl)cc2)CC1(O)C(F)(F)F (stereo not drawn)	1	27*	11	-1
O=C(CCCOc1ccc(Cl)cc1Cl)N1CCc2ccccc2C1	-1	29*	12	6
Cc1ccc(-c2oc3ncnc(N)c3c2-c2ccc(C)cc2)cc1	-2	-4	1	1
COc1ccc(S(=O)(=O)N/N=C\c2ccc3c(c2)OCO3)c(OC)c1	0	30*	0	-5
CCOc1ccc(-c2cn(-c3ccccc3OC)c(=S)[nH]2)cc1	0	-39	16	-3
SMILES	hiPSC survival	NRP1-CendR mod	SKN-1 inh	MT1-MMP act inh
CN1C/C(=C/c2cccnc2)C(=O)/C(=C/c2cccnc2)C1	24*	-2	-10	-1
CCOC(=O)C(NC(=O)c1ccccc1)(OCc1ccc(F)cc1)C(F)(F)F (stereo not drawn)	-2	2	-4	-6
CC(=O)c1ccc(Cl)c(Cl)c1Cl	-1	-3	4	0
Fc1cccc(Cl)c1/C=C/c1cnc2ccccc2n1	1	8	20	-5
Cc1ccc(OCC(=O)Nc2cccc(S(=O)(=O)N3CCCCC3)c2)c([N+](=O)[O-])n1	1	-1	4	4
O=C(Nc1nc2ccccc2s1)c1cc(-c2ccco2)nc2ccccc12	-1	-35	5	-6
CC1=[N+](C)N(c2ccccc2)C(=O)C1N=Cc1ccccc1Cl (stereo not drawn)	-2	18*	9	-1
Clc1cccc(COn2c(-c3ccc(Cl)cc3Cl)nc3ncccc32)c1	0	5	14	-13
O=C(Nc1cccnc1)c1cc(-c2ccc3c(c2)OCO3)on1	-2	-26	39*	5
Cc1cccc(Oc2ccc(Cl)cc2N)c1	-1	29*	-5	-1
CCN(CC(=O)NCc1cccs1)C(=O)CN(C)S(=O)(=O)c1ccc(C)cc1	0	-4	0	6
c1ccc(Nc2nc(-c3cccnc3)cs2)nc1	-2	7	15	-5
CCOc1ccc(S(=O)(=O)N(C)CC(=O)NCc2ccccn2)cc1	-1	4	-2	-2
CC(C)Oc1ccc(C(CCNCc2ccc(O)cc2)c2ccccc2)cc1 (stereo not drawn)	-1	25*	7	-2
OC(c1ccccc1)(c1nc(-c2ccc3c(c2)OCO3)cs1)C(F)(F)F (stereo not drawn)	-2	-1	-4	0
COc1ccccc1C(c1c(O)nc(SC)[nH]c1=O)c1c(O)nc(SC)[nH]c1=O	0	-1	17	-2
C[C@@H]1CN([C@@H](C)CO)C(=O)c2cccc(NS(C)(=O)=O)c2O[C@H]1CN(C)Cc1ccc(Oc2ccccc2)cc1	0	7	-2	1
N#Cc1ccccc1NC(=O)COC(=O)CCc1ccccc1	1	17*	3	2
c1ccc(CSc2ncnc3sccc23)cc1	-1	7	43*	-6
CCO[C@H]1OC(C(=O)N2CCN(Cc3ccc4c(c3)OCO4)CC2)=C[C@@H](c2csc3ccccc23)[C@@H]1CCCO	-3	5	1	-2
Cc1noc(C)c1-c1ccc(C(=O)NCC(C)C)c2occc12	0	-8	-9	12
CC1=C(C(=O)N(C(C)C)C(C)C)CC(CC(=O)NCc2ccco2)C(=O)N1Cc1ccccc1 (stereo not drawn)	0	17	5	0
O=C(/C=C/Nc1ccccc1)c1ccccc1	-4	6	36*	-5
COc1cccc(C2Nc3ccc4ccccc4c3C3=C2C(=O)CC(C)(C)C3)c1OCC(=O)O (stereo not drawn)	-1	21	35*	-3
CCCCn1cc(C(C)(C)C)c(C#N)c1NC(C)=O	4	13	2	4
SMILES	hiPSC survival	NRP1-CendR mod	SKN-1 inh	MT1-MMP act inh
CCOc1cc(C(N)=O)cc(OCC)c1OCC	0	5	6	5
Cc1ccc(F)c(C2C3C=CCC(c4cccc(-c5ccc(N(C)C)cc5)c4)C3C(=O)N2Cc2ccccc2)c1 (stereo not drawn)	-2	10	44*	3
Cc1ccc(O)c(NC(=O)CSc2n[nH]c(C)c2[N+](=O)[O-])c1	-2	0	-1	/
O=C(COC(=O)C1CC1)Nc1ccc(OC(F)F)cc1	5	46*	1	-1
COc1ccc(OC)c(/C=C/C(=O)OCC(=O)NCc2ccccc2)c1	1	32*	-13	-2
Cc1ccccc1-c1nc(CS(=O)CC(=O)NCc2ccc3c(c2)OCO3)c(C)o1 (stereo not drawn)	0	10	36*	-6

Assay outcomes (PubChem)
